Experimental data reported in ChEMBL document CHEMBL5113464, “A multi-pronged evaluation of aldehyde-based tripeptidyl main protease inhibitors as SARS-CoV-2 antivirals” (Eur J Med Chem, 2022).
pEC50: −log10 of the molar value.

Columns and labels:
SARS-CoV-2 [1] = assay: Antiviral activity against SARS-Cov2 Beta infected in African green monkey Vero E6 cells assessed as viral plaque reduction measured after 3 days by plaque reduction neutralization test; format: functional, organism-based; details: Severe acute respiratory syndrome coronavirus 2, Beta, Vero C1008, 72 h
SARS-CoV-2 [2] = assay: Antiviral activity against SARS-Cov2 Delta infected in African green monkey Vero E6 cells assessed as viral plaque reduction measured after 3 days by plaque reduction neutralization test; format: functional, organism-based; details: Severe acute respiratory syndrome coronavirus 2, Delta, Vero C1008, 72 h
SARS-CoV-2 [3] = assay: Antiviral activity against SARS-Cov2 USA-WA1/2020 infected in African green monkey Vero E6 cells assessed as viral plaque reduction measured after 3 days by plaque reduction neutralization test; format: functional, organism-based; details: Severe acute respiratory syndrome coronavirus 2, USA-WA1/2020, Vero C1008, 72 h
[4] = Cytotoxicity against HEK293T/17 cells by MTT assay; format: toxicity, cell-based; details: human
How it was run: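 MTT viability assay in 293T cells. CC50 is derived from cytotoxicity curves of compound concentration versus viability.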

[5] = biological target: T1, Replicase polyprotein 1ab (Severe acute respiratory syndrome coronavirus 2, UniProt P0DTD1); assay: Inhibition of His/SUMO tagged SARS-CoV2 main protease expressed in Escherichia coli BL21 (DE3) cells using Dabcyl-KTSAVLQSGFRKME-Edans as substrate preincubated for 30 mins followed by substrate addition and measured after 30 mins by fluorescence plate reader analysis
[6] = biological target: T1, Replicase polyprotein 1ab; assay: Inhibition of eGFP fused SARS-CoV2 main protease transfected in HEK293T/17 cells incubated for 72 hrs by fluorescence based flow cytometry analysis; format: cell-based

SMILES	pEC50 (SARS-CoV-2 [1])	pEC50 (SARS-CoV-2 [2])	pEC50 (SARS-CoV-2 [3])	CC50 ([4]; HEK293T/17 cells)	IC50 [5]	EC50 [6]	CC50 ([4]; hek293t/17)
CC(C)(C)C[C@H](NC(=O)[C@@H](NC(=O)OCc1ccccc1)C(C)(C)C)C(=O)N[C@H](C=O)C[C@@H]1CCNC1=O	6.15	5.30	< 5.30	> 200 µM	–	–	–
C[C@@H](OC(C)(C)C)[C@H](NC(=O)OCc1ccccc1)C(=O)N[C@@H](CC(C)(C)C)C(=O)N[C@H](C=O)C[C@@H]1CCNC1=O	5.92	6.24	5.92	> 200 µM	–	–	–
C[C@@H](OC(C)(C)C)[C@H](NC(=O)OCc1ccccc1)C(=O)N[C@@H](CC1CC1)C(=O)N[C@H](C=O)C[C@@H]1CCNC1=O	5.74	5.96	5.92	> 200 µM	–	–	–
CC(C)[C@H](NC(=O)OCc1ccccc1)C(=O)N[C@@H](Cc1cccs1)C(=O)N[C@H](C=O)C[C@@H]1CCNC1=O	–	–	–	–	Nd(Insoluble)	Nd(Insoluble)	–
CC(C)C[C@H](NC(=O)[C@@H](NC(=O)OCc1cccc(Cl)c1)[C@@H](C)OC(C)(C)C)C(=O)N[C@H](C=O)C[C@@H]1CCNC1=O	6.19	5.80	5.72	–	–	–	183 µM
C[C@@H](OC(C)(C)C)[C@H](NC(=O)OCc1cccc(Cl)c1)C(=O)N[C@@H](CC1CCCCC1)C(=O)N[C@H](C=O)C[C@@H]1CCNC1=O	5.80	6.06	5.66	–	–	–	130 µM
CC(OC(C)(C)C)[C@H](NC(=O)OCc1ccccc1)C(=O)N[C@@H](CC1CCCCC1)C(=O)N[C@H](C=O)C[C@@H]1CCNC1=O (single isomer, unassigned)	–	–	–	–	–	–	109 µM
CC(C)[C@H](NC(=O)OCc1cccc(Cl)c1)C(=O)N[C@@H](CC1CCCCC1)C(=O)N[C@H](C=O)C[C@@H]1CCNC1=O	< 5.30	5.49	< 5.30	–	–	–	114 µM
